The record followed here is ChEMBL document CHEMBL1132814, “N-1 substituted pyrimidin-4-ones: novel, orally active inhibitors of lipoprotein-associated phospholipase A2” (Bioorg Med Chem Lett, 2000).

Assay [1] addresses T1, Platelet-activating factor acetylhydrolase (Homo sapiens, UniProt Q13093).
T1 sequence (Q13093 whole entry): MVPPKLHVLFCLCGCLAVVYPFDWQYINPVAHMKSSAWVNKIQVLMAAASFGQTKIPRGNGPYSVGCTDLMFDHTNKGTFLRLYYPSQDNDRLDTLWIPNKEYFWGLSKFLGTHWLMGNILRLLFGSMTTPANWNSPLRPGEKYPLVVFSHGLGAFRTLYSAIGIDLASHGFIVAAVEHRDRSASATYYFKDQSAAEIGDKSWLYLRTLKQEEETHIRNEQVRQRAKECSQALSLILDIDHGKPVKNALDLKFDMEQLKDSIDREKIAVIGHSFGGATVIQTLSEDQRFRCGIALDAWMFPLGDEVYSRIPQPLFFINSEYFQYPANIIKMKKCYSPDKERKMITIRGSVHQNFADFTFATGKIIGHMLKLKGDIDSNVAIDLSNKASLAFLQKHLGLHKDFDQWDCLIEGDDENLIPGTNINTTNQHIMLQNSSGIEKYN
Put plainly: Inhibition of isolated human lipoprotein associated phospholipase A2.

Assay [2] has as its target T2, Platelet-activating factor acetylhydrolase (Homo sapiens) (UniProt Q13093).
T2 sequence (whole entry): T1 sequence (Q13093 whole entry)
Description: Inhibition of Lipoprotein associated phospholipase A2 in human plasma at 100 nM. The format is cell-free. In a few lines: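 Whole plasma (human, or WHHL rabbit) mixed with compound in DMSO at a single concentration and preincubated 10 min at 37 °C before enzyme assay. Reaction ran 60 s in human plasma and 15 s in rabbit plasma, then stopped with CHCl3/MeOH (2:1). Released [3H]acetate was read by scintillation counting of the aqueous layer after chloroform extraction.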

For the compound `O=C(Cn1cc(Cc2cncnc2)c(=O)nc1SCc1ccc(F)cc1)NCCCCCCc1ccc(F)cc1`, in assay [1], 2 nM corresponded to half-maximal inhibition (IC50).

For the compound `CCn1cc(Cc2cncnc2)c(=O)nc1SCCCCCCCC(=O)c1ccc(Cl)cc1`, in assay [1], the IC50 (commonly the concentration that inhibits the measured activity by half) stood at 39 nM.

As to `CCCCCCc1ccc(CCn2cc(Cc3cncnc3)c(=O)nc2SCc2ccc(F)cc2)cc1`, in assay [1], the IC50 worked out at 12 nM.

With `O=c1nc(SCc2cccc(F)c2)n(Cc2ccco2)cc1Cc1cncnc1`, in assay [1], the IC50 was determined as 250 nM.

For the compound `CCCCCCCCCCNC(=O)CCCn1cc(Cc2cncnc2)c(=O)nc1SCc1ccc(F)cc1`, in assay [1], the midpoint of inhibition, the IC50, lay at 0.1 nM.

For `CCCCCCCCNC(=O)Cn1cc(Cc2cncnc2)c(=O)nc1SCc1ccc(F)cc1`, in assay [1], half-maximal inhibition (IC50) was put at 7 nM.

Regarding `O=C(CCCCCCCSc1nc(=O)c(Cc2cncnc2)cn1Cc1ccco1)c1ccc(Cl)cc1`, the IC50 in assay [1] stood at 16 nM.

Compound `O=c1nc(SCc2ccc(F)c(F)c2)n(CCc2ccccc2)cc1Cc1cncnc1` yielded an IC50 in assay [1] of 110 nM. This IC50 is about 6.9-fold higher than that of the compound before.

With `O=c1nc(SCc2ccccc2)n(CCc2cccs2)cc1Cc1cncnc1`, the IC50 in assay [1] stood at 350 nM.

As for `O=c1nc(SCc2ccc(Cl)cc2)n(Cc2ccco2)cc1Cc1cncnc1`, the midpoint of inhibition in assay [1], the IC50, lay at 1400 nM.

For the compound `O=C(CCCCCCCSc1nc(=O)c(Cc2cncnc2)cn1Cc1cccs1)c1ccc(Cl)cc1`, the 50% inhibitory concentration (IC50) in assay [1] was determined as 11 nM.

In the case of `O=c1nc(SCc2cccc(Cl)c2)n(Cc2ccco2)cc1Cc1cncnc1`, the IC50 in assay [1] was found to be 960 nM.

Turning to `O=c1nc(SCc2ccc(F)c(F)c2)n(Cc2ccco2)cc1Cc1cncnc1`, in assay [1], the IC50 amounted to 235 nM. Against the preceding compound, the IC50 is about 4.1-fold lower.

As for `O=c1nc(SCc2ccc(F)cc2)n(CCCCCCCCCc2ccccc2)cc1Cc1cncnc1`, half-maximal inhibition in assay [1] (IC50) was put at 25 nM. Against the preceding compound, the IC50 is about 9.4-fold lower.

The compound `O=c1nc(SCc2ccccc2F)n(Cc2ccco2)cc1Cc1cncnc1` registered a 50% inhibitory concentration (IC50) in assay [1] of 450 nM.

In the case of `O=c1nc(SCc2ccc(F)cc2)n(CCc2cccs2)cc1Cc1cncnc1`, in assay [1], the 50% inhibitory concentration (IC50) was 250 nM.

`CCCCNC(=O)CCCCCn1cc(Cc2cncnc2)c(=O)nc1SCc1ccc(F)cc1` showed an IC50 in assay [1] of 260 nM.

With `COCCn1cc(Cc2cncnc2)c(=O)nc1SCc1ccccc1`, in assay [1], inhibition was half-maximal at 1200 nM (IC50).

For the compound `CCCCCCCC/C=C/CCCCCCCCNC(=O)Cn1cc(Cc2cncnc2)c(=O)nc1SCc1ccc(F)cc1`, it took 2 nM to reach half-maximal inhibition in assay [1] (IC50).

Compound `O=C(CCCCCCCSc1nc(=O)c(Cc2cncnc2)cn1Cc1ccccc1)c1ccc(Cl)cc1` gave an IC50 in assay [1] of 36 nM.

Turning to `CCCCCCCC(=O)NCCn1cc(Cc2cncnc2)c(=O)nc1SCc1ccc(F)cc1`, inhibition in assay [1] was half-maximal at 140 nM (IC50). Against the preceding compound, the IC50 is about 3.9-fold higher.

In turn, `O=c1nc(SCc2ccccc2)n(Cc2ccccc2)cc1Cc1cncnc1` yielded an IC50 in assay [1] of 450 nM. This IC50 lies about 3.2-fold higher than the previous one.

`CCCCCCCNC(=O)Cn1cc(Cc2cncnc2)c(=O)nc1SCc1ccc(F)cc1` gave an IC50 in assay [1] of 19 nM. This IC50 lies about 24-fold lower than the previous one.

`O=c1nc(SCc2ccccc2)n(CCCc2ccccc2)cc1Cc1cncnc1` registered an IC50 in assay [1] of 300 nM.

Compound `CCCCCCCNC(=O)NCCn1cc(Cc2cncnc2)c(=O)nc1SCc1ccc(F)cc1` yielded an IC50 in assay [1] of 70 nM.

Regarding `CCCCCCCN(C)C(=O)CCCn1cc(Cc2cncnc2)c(=O)nc1SCc1ccc(F)cc1`, in assay [1], the half-maximal inhibitory concentration (IC50) was 3 nM.

In assay [1], `O=c1nc(SCc2ccccc2)n(CCc2ccccc2)cc1Cc1cncnc1` returned an IC50 of 210 nM.

For the compound `Cn1cc(Cc2cncnc2)c(=O)nc1SCc1ccc(F)cc1`, it took 285 nM to reach half-maximal inhibition in assay [1] (IC50). In assay [2], the inhibition (as a rule, how much of the control response was suppressed) came to 28%.

In turn, `O=c1nc(SCc2ccc(F)cc2)n(CCc2ccccc2)cc1Cc1cncnc1` registered an IC50 in assay [1] of 200 nM. For the same compound, the inhibition in assay [2] amounted to 27%.

In the case of `COCCn1cc(Cc2cncnc2)c(=O)nc1SCCCCCCCC(=O)c1ccc(Cl)cc1`, the IC50 in assay [1] came out at 110 nM.

As for `CCCCCCCC/C=C/CCCCCCCCNC(=O)CCCn1cc(Cc2cncnc2)c(=O)nc1SCc1ccc(F)cc1`, inhibition in assay [1] was half-maximal at 0.7 nM (IC50).

`O=C(CCCCCCCSc1nc(=O)c(Cc2cncnc2)cn1CCCc1ccccc1)c1ccc(Cl)cc1` registered an IC50 in assay [1] of 90 nM.

`Cn1cc(Cc2cncnc2)c(=O)nc1SCc1ccccc1` showed an IC50 in assay [1] of 660 nM. Compared with the last compound, the IC50 is about 7.3-fold higher.

Turning to `CCCCCCCCN(C)C(=O)Cn1cc(Cc2cncnc2)c(=O)nc1SCc1ccc(F)cc1`, in assay [1], the 50% inhibitory concentration (IC50) came to 15 nM.

Compound `Cn1cc(Cc2cncnc2)c(=O)nc1SCCCCCCCC(=O)c1ccc(Cl)cc1` yielded an IC50 in assay [1] of 19 nM. The IC50 values of the last two compounds are within 1.5-fold of each other.

For `CCCCCCCCCCCCCCCCCCNC(=O)CCCn1cc(Cc2cncnc2)c(=O)nc1SCc1ccc(F)cc1`, the IC50 in assay [1] was 4 nM.

For `CCCCCCCCCCCn1cc(Cc2cncnc2)c(=O)nc1SCc1ccc(F)cc1`, half-maximal inhibition in assay [1] (IC50) required 19 nM.

For the compound `CCCCCCCCC=CCCCCCCCCNC(=O)Cn1cc(Cc2cncnc2)c(=O)nc1SCc1ccc(F)cc1`, the IC50 in assay [1] was found to be 1 nM.

`O=c1nc(SCc2ccc(F)cc2)n(Cc2ccco2)cc1Cc1cncnc1`: it took 300 nM to reach half-maximal inhibition in assay [1] (IC50). This compound also gave an inhibition in assay [2] of 26%.

Regarding `O=C(CCCCCCCSc1nc(=O)c(Cc2cncnc2)cn1CCc1ccccc1)c1ccc(Cl)cc1`, in assay [1], half-maximal inhibition (IC50) required 34 nM.

`CCCCCCCCC=CCCCCCCCCNC(=O)CCCn1cc(Cc2cncnc2)c(=O)nc1SCc1ccc(F)cc1` came in with an IC50 in assay [1] of 0.4 nM.

As to `O=c1nc(SCc2ccccc2)n(Cc2cccs2)cc1Cc1cncnc1`, the IC50 in assay [1] was 210 nM.
